Experimental data as given in ChEMBL document CHEMBL1139307, “1-Naphthyl and 4-indolyl arylalkylamines as selective monoamine reuptake inhibitors” (Bioorg Med Chem Lett, 2009).

Assays:
[1] = molecular target: Sodium-dependent dopamine transporter (Rattus norvegicus, UniProt P23977); test: Displacement of [125I]RTI55 from DAT in Sprague-dawley rat striatum by liquid scintillation spectrophotometry
Summary of the method: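 Membranes from tissue homogenized in 10 vol of 0.32 M sucrose/10 mM sodium phosphate buffer, pH 7.4, and spun three times at 48,000g for 10 min. Cold-Tris filtration used BSA-presoaked GF/B filters, with WF-23 defining non-specific binding.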

[2] = molecular target: Sodium-dependent serotonin transporter (Rattus norvegicus, UniProt P31652); test: Displacement of [3H]citalopram from SERT in Sprague-dawley rat frontal cortex by liquid scintillation spectrophotometry; assay type: tissue-based
[3] = molecular target: Transporter (Rattus norvegicus, UniProt Q63380); test: Displacement of [3H]nisoxetine from Sprague-dawley rat NET by liquid scintillation spectrophotometry
Chain of Transporter (Q63380 whole entry): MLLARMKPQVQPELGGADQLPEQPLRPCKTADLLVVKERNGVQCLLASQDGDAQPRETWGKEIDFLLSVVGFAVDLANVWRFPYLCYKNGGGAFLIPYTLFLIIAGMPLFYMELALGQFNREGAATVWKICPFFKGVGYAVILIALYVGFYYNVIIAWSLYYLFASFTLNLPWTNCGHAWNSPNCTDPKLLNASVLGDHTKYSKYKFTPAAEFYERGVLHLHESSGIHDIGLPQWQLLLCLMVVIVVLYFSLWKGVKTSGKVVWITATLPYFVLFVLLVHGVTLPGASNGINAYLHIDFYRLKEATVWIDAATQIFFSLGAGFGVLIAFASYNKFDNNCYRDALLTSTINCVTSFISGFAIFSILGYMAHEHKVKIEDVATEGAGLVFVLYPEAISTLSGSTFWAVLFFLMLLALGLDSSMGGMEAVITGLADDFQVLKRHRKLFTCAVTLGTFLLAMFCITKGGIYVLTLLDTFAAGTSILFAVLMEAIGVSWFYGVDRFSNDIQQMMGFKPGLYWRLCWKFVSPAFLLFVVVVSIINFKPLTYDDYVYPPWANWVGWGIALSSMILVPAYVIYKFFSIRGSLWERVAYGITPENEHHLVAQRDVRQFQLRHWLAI

Chain of Sodium-dependent serotonin transporter (P31652 whole entry): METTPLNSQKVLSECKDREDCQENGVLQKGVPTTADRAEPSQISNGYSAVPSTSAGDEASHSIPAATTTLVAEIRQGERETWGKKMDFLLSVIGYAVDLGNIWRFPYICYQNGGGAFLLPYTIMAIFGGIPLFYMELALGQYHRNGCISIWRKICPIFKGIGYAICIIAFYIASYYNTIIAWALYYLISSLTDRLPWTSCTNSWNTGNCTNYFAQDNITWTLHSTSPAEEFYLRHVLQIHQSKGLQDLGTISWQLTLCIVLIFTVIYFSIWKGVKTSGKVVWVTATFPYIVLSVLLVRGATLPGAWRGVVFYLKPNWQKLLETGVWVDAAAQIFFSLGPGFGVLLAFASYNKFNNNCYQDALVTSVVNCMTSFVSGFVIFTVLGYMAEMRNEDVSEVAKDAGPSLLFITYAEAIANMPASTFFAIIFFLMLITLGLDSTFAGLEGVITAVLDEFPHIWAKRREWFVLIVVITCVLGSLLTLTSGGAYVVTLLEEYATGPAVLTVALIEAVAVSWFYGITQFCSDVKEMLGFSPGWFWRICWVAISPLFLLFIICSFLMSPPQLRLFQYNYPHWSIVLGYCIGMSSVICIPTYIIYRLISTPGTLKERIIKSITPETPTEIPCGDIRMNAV
Chain of Sodium-dependent dopamine transporter (P23977 whole entry): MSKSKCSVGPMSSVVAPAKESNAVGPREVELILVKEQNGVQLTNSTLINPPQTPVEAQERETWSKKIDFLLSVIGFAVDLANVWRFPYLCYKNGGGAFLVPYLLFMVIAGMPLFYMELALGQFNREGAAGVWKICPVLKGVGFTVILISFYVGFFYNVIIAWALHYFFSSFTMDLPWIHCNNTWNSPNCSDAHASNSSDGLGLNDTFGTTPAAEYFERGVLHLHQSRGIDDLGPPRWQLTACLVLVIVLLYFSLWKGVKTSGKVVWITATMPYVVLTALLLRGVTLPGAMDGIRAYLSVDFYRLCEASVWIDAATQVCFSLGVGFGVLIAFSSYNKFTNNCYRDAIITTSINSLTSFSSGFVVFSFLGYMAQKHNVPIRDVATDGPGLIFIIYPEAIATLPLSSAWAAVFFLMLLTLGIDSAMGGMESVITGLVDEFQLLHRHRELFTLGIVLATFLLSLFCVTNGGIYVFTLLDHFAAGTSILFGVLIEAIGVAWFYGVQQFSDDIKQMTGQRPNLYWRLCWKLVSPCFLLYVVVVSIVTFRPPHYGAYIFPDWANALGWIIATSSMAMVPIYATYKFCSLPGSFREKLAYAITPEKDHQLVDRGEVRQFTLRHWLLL

| SMILES | IC50 [1] | Ki [2] | Ki [3] |
| --- | --- | --- | --- |
| CNCC[C@H](c1cccs1)c1cccc2ccccc12 | 309 nM | 30.2 nM | 52.1 nM |
| CNCCC[C@@H](c1cccs1)c1cccc2ccccc12 | 405 nM | 9.5 nM | 109 nM |
| CNCCC[C@@H](c1ccc(Cl)c(Cl)c1)c1cccc2[nH]ccc12 | 14.3 nM | 2.72 nM | 360 nM |
| CNCC[C@H](c1cccs1)c1cccc2[nH]ccc12 | – | 31.9 nM | 13.8 nM |
| CNCC[C@@H](c1ccc(Cl)c(Cl)c1)c1cccc2ccccc12 | 35.8 nM | 86 nM | 1630 nM |
| CNCCC[C@H](c1ccc(Cl)c(Cl)c1)c1cccc2ccccc12 | 61.2 nM | 4.1 nM | 2480 nM |
| CNCC[C@@H](c1cccs1)c1cccc2[nH]ccc12 | – | 166 nM | 102 nM |

Further compounds by falling Ki [2], results first:

| IC50 [1] | Ki [2] | Ki [3] | SMILES |
| --- | --- | --- | --- |
| 957 nM | 271 nM | 79.7 nM | CNCCC[C@@H](c1cccs1)c1cccc2[nH]ccc12 |
| 318 nM | 72.9 nM | 9 nM | CNCCC[C@H](c1cccs1)c1cccc2[nH]ccc12 |
| 209 nM | 49.9 nM | > 10000 nM | CNCCC[C@@H](c1ccc(Cl)c(Cl)c1)c1cccc2ccccc12 |
| 466 nM | 39.7 nM | 7.9 nM | CNCCC[C@H](c1cccs1)c1cccc2ccccc12 |
| 230 nM | 12.1 nM | 139 nM | CNCC[C@@H](c1cccs1)c1cccc2ccccc12 |
| 9.7 nM | 5.3 nM | 1640 nM | CNCC[C@H](c1ccc(Cl)c(Cl)c1)c1cccc2ccccc12 |
| 14.9 nM | 3.63 nM | 35.4 nM | CNCC[C@@H](c1ccc(Cl)c(Cl)c1)c1cccc2[nH]ccc12 |
| 7.21 nM | 1.68 nM | 95 nM | CNCC[C@H](c1ccc(Cl)c(Cl)c1)c1cccc2[nH]ccc12 |
| 3.8 nM | 0.82 nM | 4840 nM | CNCCC[C@H](c1ccc(Cl)c(Cl)c1)c1cccc2[nH]ccc12 |
